# Screens: PubChem, several laboratories
# pPAFAH FP inh – pPAFAH (human) enzyme inhibition; Q13093; recombinant pPAFAH, FP-rhodamine probe fluorescence polarization; inhibition, % at 3.39 µM; actives 1.5% (n = 330,000); AID 463082;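 active = inhibition above the mean inhibition across the screen plus 3 SD, cut at about 25% in these data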;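 note: inhibitors block binding of the rhodamine activity-based probe so polarization drops; 0% = enzyme with DMSO and 100% = wells lacking pPAFAH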
# PAFAH2 inh – inhibitors of human PAFAH2 | recombinant PAFAH2, FP-rhodamine activity probe, fluorescence polarization | Q99487 | inhibition, % at 3.39 µM | actives 0.99% (n = 340,000) | AID 492956;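 active = inhibition above the mean over all tested compounds plus 3 SD, cut at about 30% in these data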;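 note: inhibitors block probe labeling of enzyme so polarization drops; 0% = enzyme with DMSO and 100% = wells lacking PAFAH2 protein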
# PAFAH1B2 inh – inhibitors of human PAFAH1B2; inhibition, % at 3.39 µM; AID 492953; P68402; actives 1.2% (n = 340,000); recombinant PAFAH1B2, FP-rhodamine activity probe, fluorescence polarization;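 active = inhibition above the mean of all tested compounds plus 3 SD, cut at about 24% in these data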;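 note: 0% = enzyme with DMSO and 100% = wells lacking PAFAH1B2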
# Apaf1 inhib – human Apaf-1 inhibition | O14727 | reconstituted apoptosome caspase-3 activity, DEVD-Rh110 fluorescence | inhibition, % at 20 µM | actives 0.71% (n = 330,000); active = inhibition of at least 40% at 20 µM;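 note: plate controls were DMSO wells for no effect and DEVD-CHO caspase inhibitor wells for full effect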
#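 System – cell-free apoptosome with Apaf-1, procaspase-3 and caspase-9 · Buffer or medium – pH 7.5 Hepes buffer with CHAPS, BSA, DTT · Also added – cytochrome c with DEVD-Rh110 · Times – 30 min compound preincubation, 50 min activation, room temperature · Technique – Rh110 fluorescence intensity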
# PAFAH1B3 inh – blocks human PAF acetylhydrolase 1B catalytic subunit 3 | recombinant PAFAH1B3, FP-rhodamine probe, fluorescence polarization | Q15102 | inhibition, % at 3.39 µM | actives 0.28% (n = 340,000);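 active = inhibition above the screen-wide average of all tested compounds plus 3 SD, cut at about 25% in these data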;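 note: 0% = enzyme with DMSO only and 100% = wells lacking PAFAH1B3 protein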
# Starred values were filed as active, the others as inactive; · = no result shown. Shown are actives, neighbours in structure and some others; about 3.1% of the full set was active somewhere.
SMILES,pPAFAH FP inh,PAFAH2 inh,PAFAH1B2 inh,Apaf1 inhib,PAFAH1B3 inh
O=C(CSc1nc2ccccc2n1-c1ccccc1)Nc1ncc(Cl)cc1Cl,27*,-9,3,2,4
Oc1ccc(-c2c(-c3ccsc3)sc3ccccc23)cc1,29*,1,2,4,2
Cc1snc(SCc2ccc(Cl)cc2)c1C#N,8,-2,28*,13,3
O=C(NCC1CCCC(CNC(=O)Nc2ccc(Cl)cn2)C1)Nc1ccc(Cl)cn1 (configuration not stated),2,21,26*,30,-2
Cn1cc(CN2CCC(C(=O)Nc3ccc(Oc4ccccc4F)cc3)CC2)cn1,6,1,-1,-3,3
Cc1cc(SCC#N)n2nc(C)c(-c3ccccc3)c2n1,32*,9,-1,8,3
Cc1cccc(C(=O)OCC(=O)NN2C(=O)NC3(CCCCC3)C2=O)c1,24,29,0,0,2
Nc1cc(Cl)ccc1C(=O)OCC(=O)NCc1cccs1,6,8,6,-1,3
CN(C(=O)CN1C(=O)c2ccccc2S1(=O)=O)C1CCCCC1,-4,4,10,0,5
Cc1cc([N+](=O)[O-])c2c(c1C)C1C=CCC1C(c1ccccn1)N2 (configuration not stated),28*,·,·,9,·
O=C(O)CCC1c2cc3c4cc2OC2Oc5cc6c(cc51)C(CCC(=O)O)c1cc5c7cc1OC(O6)c1cc6cc(c1)Oc1cc(cc(C(=O)O)c1)Oc1cc8cc(c1)C(Oc1cc(c(cc1C5CCC(=O)O)C3CCC(=O)O)OC(O4)c1cc(cc(c1)Oc1cc(cc(C(=O)O)c1)O8)Oc1cc(cc(C(=O)O)c1)Oc1cc(cc2c1)Oc1cc(cc(C(=O)O)c1)O6)O7 (configuration not stated),-73,·,·,99*,·
O=C(c1ccccc1)N1CCN(C(=O)c2nn3c(C(F)(F)F)cc(-c4ccco4)nc3c2Br)CC1,34*,13,4,28,9
CCN(Cc1ccccc1)C(=O)COC(=O)c1cc(S(=O)(=O)Nc2ccccc2OC)ccc1O,6,21,32*,-3,7
CC(=O)N1CCN(C(=O)c2cc(S(=O)(=O)N(C)Cc3ccccc3)ccc2Cl)CC1,·,1,-3,7,1
CN(CC(=O)NCC(c1ccco1)N1CCCCC1)S(=O)(=O)c1ccc(Cl)cc1 (configuration not stated),1,4,5,5,2
Cc1ccc2nc(SCC(=O)N3CCN(c4ccccc4)CC3)[nH]c2c1,3,7,30*,-10,3
CC(C)(C)c1ccc(N/N=C(\C#N)S(=O)(=O)C(C)(C)C)cc1,33*,19,14,15,12
Cc1c(OCC(=O)N[C@@H](CSCc2ccccc2)C(=O)O)ccc2c3c(c(=O)oc12)CCC3,·,13,24*,13,2
O=C(Nc1ccc(O)cc1)c1cc2n(n1)C(C(F)(F)F)CC(c1ccco1)N2 (configuration not stated),8,-7,-4,2,-4
Cc1cccc(-n2c(SCC(=O)Nc3ncc(Cl)cc3Cl)nc3ccccc32)c1,7,-7,-3,·,4
NNC(=O)c1cc(NS(=O)(=O)c2cccs2)cc(NS(=O)(=O)c2cccs2)c1,29*,17,15,2,21
O=C(CSc1ccc(Cl)cc1)NC1=NN(c2ccccc2)C(=O)C1,32*,18,96*,4,7
Cc1ccc(S(=O)(=O)N(C)C)cc1NC(=O)COC(=O)C1CCCC1,7,17,0,-5,7
O=C(O)c1ccc(N=Nc2c(O)[nH]c3ccc(Br)cc23)cc1,4,0,33*,8,16
COC(=O)c1c(-c2ccccc2)csc1NC(=O)c1ccco1,1,-5,-3,2,9
SMILES,pPAFAH FP inh,PAFAH2 inh,PAFAH1B2 inh,Apaf1 inhib,PAFAH1B3 inh
C#CCOCCOCCOCCNc1nc(N2CCN(C(=O)CCCCCCCCCCNC(=O)[C@H]([C@@H](C)CC)n3cc(CCCCN=C(N)N)nn3)CC2)nc(N2CCN(C(=O)CCCCCCCCCCNC(=O)[C@H]([C@@H](C)CC)n3cc(CCCCN=C(N)N)nn3)CC2)n1,-1,·,·,41*,·
COc1ccc(S(=O)(=O)Nc2ccc3c(c2)C(=O)N([C@H](C)CO)C[C@H](C)[C@@H](CN(C)S(=O)(=O)c2cccs2)O3)cc1,5,8,26*,21,7
Cc1cc(NC(=O)COC(=O)c2cccc(O)c2)no1,1,11,0,-10,0
Cc1nc2ccc(NS(=O)(=O)c3ccc(C)c(C)c3)cc2s1,5,-4,2,7,0
O=C(O)C1(c2ccccc2)CCN(S(=O)(=O)c2ccc(F)c(F)c2)CC1,-2,-10,27*,0,5
Cc1nc(NC(=O)/C=C/c2ccccc2)n[nH]1,-1,-3,7,-5,3
O=C(NNC(=O)c1ccc(Br)s1)c1ccc(F)c(S(=O)(=O)N2CCOCC2)c1,-4,3,1,0,4
CC1CC(C)CN(c2ccc(-n3cnnn3)cc2[N+](=O)[O-])C1 (configuration not stated),13,-1,21,16,6
CC(=O)c1ccc(NS(=O)(=O)c2ccc3c(c2)N(C(C)=O)CCO3)cc1,1,7,2,-3,-2
CCOC(=O)c1ccc2c(c1)C1C=CCC1C(C(=O)O)N2 (configuration not stated),83*,·,·,38,·
COc1ccc(/C=C/C(=O)Nc2cc(C(F)(F)F)ccc2Cl)cc1OC,-3,-7,1,7,-9
O=C(O)c1[nH]c2ccccc2c1C(c1ccccc1)c1c(C(=O)O)[nH]c2ccccc12,2,13,88*,4,10
O=C(c1ccc(=O)oc1)N1CCCc2ccccc21,25*,40*,12,-1,10
Cc1ccc2c(c1C)OC(=O)CC2c1ccccc1 (configuration not stated),-2,4,5,-4,11
CC(=O)c1cccc(NC(=O)C(C)OC(=O)CCN=C2NS(=O)(=O)c3ccccc32)c1 (configuration not stated),-7,106*,106*,8,86*
CCC1CCCCN1CC(=O)c1c(C)[nH]c2cc(C)ccc12 (configuration not stated),·,3,0,0,9
O=C(N/N=C/c1cc(Cl)cc([N+](=O)[O-])c1O)NC12CC3CC(CC(C3)C1)C2,10,53*,59*,-56,22
O=c1[nH]c2cc(Cl)ccc2c(O)c1-c1cccc(Oc2ccccc2)c1,-5,9,32*,-3,4
CCC(C)C(=O)Nc1nc(C)c(-c2csc(Nc3cc(OC)ccc3OC)n2)s1 (configuration not stated),32*,-5,12,-15,16
O=C(NCCc1ccc(Cl)cc1)C1CCC(=O)N1C1CCCC1 (configuration not stated),-2,3,56*,-26,5
OC(CNCC1CCCO1)Cn1c2ccccc2c2ccccc21 (configuration not stated),3,0,9,1,-5
O=C(Cc1cc(=O)oc2cc(O)ccc12)N[C@@H](Cc1c[nH]c2ccccc12)C(=O)O,9,6,7,-1,9
